M1 agonist = M1 muscarinic receptor agonism. CHO-M1 cells, Fluo-4 calcium fluorescence, agonist mode; stronger effect = higher value. 64,000 tested, 3% active. B-score at 10 µM. AID 626;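 active = fluorescence rise, raw or as B-score row- and column-corrected plate score, outside the 99.7% band of its plate's samples, either direction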
SF-1 act = activates the human nuclear receptor SF-1. activation, % at 10 µM. Q13285. CHO-K1 Gal4-SF-1 LBD luciferase reporter; % increase over DMSO SF-1-specific signal. 65,000 tested, 1.9% active. AID 522;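 active = activation above the mean activation of all tested compounds plus 3 SD, cut at about 50% in these data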
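Assay system: CHO-K1 cells co-transfected with Gal4 DBD–human SF-1 LBD, 5xGal4 luciferase reporter; doses: 10 µM only; incubation: 20 h compound exposure at 37 °C after 1 h cell settling; signal: luciferase light emission; evaluation: percent activation versus DMSO; repeats: one test per compound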
M1 antagonist = M1 muscarinic receptor (rat) antagonism | 64,000 tested, 3.4% active | AID 628 | B-score at 10 µM | CHO-M1 cells, Fluo-4 calcium, ACh EC80 antagonist mode; stronger effect = lower value | P08482;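 active = calcium fluorescence response, raw or row-and-column corrected B-score, differing from the plate sample mean either way at a set confidence level, mostly lower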
MT1-MMP txn act = activates MT1-MMP transcription. HT1080 MT1-MMP promoter luciferase reporter, luminescence, overnight; stronger effect = higher value. activation factor at 10 µM. 86,000 tested, 0.16% active;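 active = activation factor of at least 2 for MT1-MMP transcription at 10 µM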
RORa activator = activates the human nuclear receptor RORA | CHO-K1 Gal4-RORA LBD luciferase reporter, luminescence; percent increase over mock-subtracted basal signal | activation, % at 10 µM | P35398 | 65,000 tested, 1.5% active;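 active = activation above the mean of all tested compounds plus 3 SD, cut at about 49% in these data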;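 note: 0% = DMSO-treated RORA cells and 100% = added signal equal to DMSO minus mock-transfected cells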
Target sequence (P35398 whole entry, looked up, the tested form may be a part): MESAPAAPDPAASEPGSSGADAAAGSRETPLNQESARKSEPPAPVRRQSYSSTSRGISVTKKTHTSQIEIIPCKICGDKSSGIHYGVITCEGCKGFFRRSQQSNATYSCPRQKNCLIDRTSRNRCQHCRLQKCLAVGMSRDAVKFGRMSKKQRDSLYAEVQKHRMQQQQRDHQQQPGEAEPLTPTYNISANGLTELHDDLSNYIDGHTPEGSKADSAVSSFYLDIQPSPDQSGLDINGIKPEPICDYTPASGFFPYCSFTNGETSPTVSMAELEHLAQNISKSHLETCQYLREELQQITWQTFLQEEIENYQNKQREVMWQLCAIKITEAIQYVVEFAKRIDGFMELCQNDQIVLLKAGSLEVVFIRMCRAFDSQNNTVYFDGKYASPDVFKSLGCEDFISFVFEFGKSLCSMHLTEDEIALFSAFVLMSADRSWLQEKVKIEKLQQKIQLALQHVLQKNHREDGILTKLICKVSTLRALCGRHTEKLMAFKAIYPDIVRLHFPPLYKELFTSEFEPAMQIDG
M1 antag confirm = M1 muscarinic receptor (rat) antagonism, confirmed | shares compounds with M1 antagonist | CHO-M1 cells, Fluo-4 calcium, ACh EC80 antagonism; stronger effect = lower value | calcium response (max-min fluorescence) at 10 µM | 1,700 tested, 43% active | AID 677;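 active = calcium response below the same-plate mean of wells given acetylcholine alone at its 80%-effect dose, minus 3 SD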;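 note: raw fluorescence intensity difference in arbitrary instrument units and not normalized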
mGluR4 antag = acts on human mGluR4 in M1 antagonist selectivity test; shares compounds with M1 antagonist; CHO-mGluR4 calcium flux, Fluo-4 fluorescence, glutamate EC80; stronger effect = lower value; fluorescence response (max-min) at 10 µM; 1,700 tested, 0.9% active; AID 678;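 active = fluorescence response below the plate's average for near-maximal glutamate wells, less 3 SD of those wells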;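 note: raw unnormalized fluorescence span taken in the window right after glutamate addition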
* hit, by the source's call. This is a sample that favours compounds with a hit; in the whole collection about 6.3% have one here.

What do the screens show for `CC(CN(C)Cc1ccccc1)OC(=O)c1ccc2c(c1)OCCO2` (configuration not stated)?
M1 agonist: 0.612; SF-1 act: 16.9; M1 antagonist: -3.19*; MT1-MMP txn act: 1.3; RORa activator: 15.6; M1 antag confirm: 323*; mGluR4 antag: 223

Results for Cc1oc(-c2ccc(Cl)cc2)nc1CN1CCCC(C(=O)NCCCN2CCCC2=O)C1 (configuration not stated) ?
M1 agonist: -0.828; SF-1 act: -15.5; M1 antagonist: -3.97*; MT1-MMP txn act: 1; RORa activator: 14.2; M1 antag confirm: 510; mGluR4 antag: 247

How did Cc1ccc(-n2ncc(C#N)c2/N=C/N2CCCCCC2)cc1 do in these assays?
M1 agonist: 0.503; SF-1 act: 9.6; M1 antagonist: -1.99*; MT1-MMP txn act: 0.9; RORa activator: 5.5; M1 antag confirm: 560*; mGluR4 antag: 196

Results for Cc1c(/C=N/n2cnnc2)c2ccccc2n1C ?
M1 agonist: 0.0163; SF-1 act: 7.4; M1 antagonist: 0.111; MT1-MMP txn act: 1.2; RORa activator: -10.2

Results for Cn1c(SCc2nnc3n2CCCCC3)nc2ccccc21 ?
M1 agonist: -0.00074; SF-1 act: -0.9; M1 antagonist: 0.282; MT1-MMP txn act: 1.2; RORa activator: -11.2

Results for CCOC(=O)c1c(NC(=O)CSc2nnc(-c3ccccc3)n2CC)sc(C(C)=O)c1C ?
M1 agonist: 0.0581; SF-1 act: 9.8; M1 antagonist: -1.22*; MT1-MMP txn act: 1.1; RORa activator: 3.5; M1 antag confirm: 496; mGluR4 antag: 204

Results for CN1CCN(Cc2cccc(Oc3ccccc3)c2)CC1 ?
MT1-MMP txn act: 1.1

What do the screens show for `CC(Oc1ccc(Cl)cc1Cl)c1nc(-c2ccc(NC(=O)c3ccccn3)cc2)no1` (configuration not stated)?
MT1-MMP txn act: 1.2

Results for C=CCN1CCN(C(c2ccccc2)c2nnnn2CCC(C)C)CC1 (configuration not stated) ?
M1 agonist: 0.306; SF-1 act: 28.4; M1 antagonist: -1.94; MT1-MMP txn act: 1.2; RORa activator: 23.3

How did CC(C)(C)c1ccc(OCC(O)CS(=O)(=O)c2ccccn2)cc1 (configuration not stated) do in these assays?
M1 agonist: -0.427; SF-1 act: 10.3; M1 antagonist: -1.83*; MT1-MMP txn act: 1.2; RORa activator: 3.6; M1 antag confirm: 660; mGluR4 antag: 262

Results for CCC(C)N(CCNC(=O)CC1Oc2ccc(C)cc2NC1=O)C1CCCCC1 (configuration not stated) ?
M1 agonist: -1.3; SF-1 act: -4.5; M1 antagonist: -8.78*; MT1-MMP txn act: 1; RORa activator: -6.6; M1 antag confirm: 20.7*; mGluR4 antag: 208

How did O=C(NC1CC2CCC(C1)N2C(=O)NCc1ccccc1)C1CC1 (configuration not stated) do in these assays?
M1 agonist: 0.0297; SF-1 act: 9.6; M1 antagonist: -2.21*; MT1-MMP txn act: 1.1; RORa activator: 4.5; M1 antag confirm: 419*; mGluR4 antag: 241

What do the screens show for `CCOCCCn1c(=N)c(C(N)=S)cc2c(=O)n3cccc(C)c3nc21`?
M1 agonist: -0.743; SF-1 act: -5.5; M1 antagonist: -4.09*; MT1-MMP txn act: 1.1; RORa activator: -8.7; M1 antag confirm: 516; mGluR4 antag: 248

What do the screens show for `Cc1cc2nc(C)n(CCCNC(=O)Nc3cccc4ccccc34)c2cc1C`?
MT1-MMP txn act: 1

Results for COC(=O)Nc1ccc2c(c1)N(C(=O)CCN1CCOCC1)c1ccccc1S2 ?
M1 agonist: -0.295; SF-1 act: -16.1; M1 antagonist: -5.2*; MT1-MMP txn act: 1; RORa activator: -25.6; M1 antag confirm: 495*; mGluR4 antag: 248

What do the screens show for `COc1ccccc1C(=O)Nc1ccc(N2CCN(S(C)(=O)=O)CC2)cc1`?
M1 agonist: -0.0266; SF-1 act: 33.6; M1 antagonist: 0.948; MT1-MMP txn act: 1; RORa activator: 41.1

Screens deposited in PubChem BioAssay by several laboratories.
